From paper PMC8920403 (Drug Delivery, 2022)

Tests used:
[1] = test system: neovascular corneal area; conditions: topical solution 0.05 mg/mL SRB and 0.07 mg/mL DMSO; ref Yildirim et al., 2020; cited from earlier work
[2] = test system: endothelial cells; conditions: at a dose of 7.5 µg/mL (0.1–100 µg/mL studied); ref Thiele et al., 2013; cited from earlier work
[3] = Ocular pharmacokinetics in rabbit eyes; assay type: in vivo, New Zealand White rabbits; conditions: after single topical administration; limit of quantitation 0.01 μg/mL
Method in brief: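 Forty-two male New Zealand White rabbits (2.0–2.5 kg) were split into lipid-carrier and suspension groups. Each received a single 50 μL instillation into the lower conjunctival sac of both eyes, with lids held closed for 15 s. At preset times, rabbits were killed with i.v. 4% phenobarbital sodium via the marginal ear vein. After a saline rinse of the ocular surface, aqueous humour was drawn at the limbus with a 26-G needle.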

[4] = test system: experimental CNV; conditions: oral administration, dose-dependent; ref Seo et al., 2012; cited from earlier work
[5] = test system: corneal neovascularization (CNV); test: Alkali burn injury induced CNV in mice; assay type: in vivo, BALB/c mice; conditions: SRB-NLC 0.0125-0.05%, fluorescein staining
Method in brief: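 Male BALB/c mice (20–25 g) were anaesthetised with 1% sodium pentobarbital i.p. (80 mg/kg) plus 0.4% oxybuprocaine drops. 2 μL of 0.1 M NaOH on filter paper was applied to the right central cornea for 20 s, then rinsed with 20 mL saline. Groups of 16 received saline, test-compound lipid carrier (0.05, 0.025 or 0.0125%) or dexamethasone drops, 5 μL twice daily for 7 days. On day 7, corneas from three mice per group were fixed in 4% paraformaldehyde for 48 h, paraffin-processed, and 5 µm sagittal sections were H&E stained.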

[6] = test system: VEGF-A; test: ELISA of VEGF-A in cornea of alkali burn CNV mice; assay type: in vivo, BALB/c mice; conditions: dexamethasone eye drops, days 3 and 7, P < 0.05
Method in brief: (§1)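 Alkali-burn CNV mice (0.1 M NaOH, 20 s) were given saline, test-compound lipid carrier or dexamethasone drops, 5 μL twice daily. On days 3 and 7, five mice per group were killed. Corneas were weighed, frozen at −80 °C, thawed at 4 °C for 0.5 h and minced. Tissue was extracted in 100 μL RIPA on ice for 1.5 h and spun at 12,000 rpm, 4 °C, 5 min. ELISA absorbance was read at 450 nm and normalised to BCA total protein. Mean ± SD; one-way ANOVA, with t test for pairs.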

[7] = test system: PDGF-AB; test: ELISA of PDGF-AB in cornea of alkali burn CNV mice; assay type: in vivo, BALB/c mice; conditions: dexamethasone eye drops, days 3 and 7, P < 0.05
Method in brief: as §1

Molecule | Percentage of the neovascular corneal area vs DMSO alone [1] | Toxic effects on endothelial cells [2] | SRB levels in the aqueous humor (AH) [3] [µg/mL] | Development of experimental CNV [4] | Recovery of corneal epithelial defects after alkali burn injury [5] | VEGF-A level in corneal tissue vs saline group [6] | PDGF-AB level in corneal tissue vs saline group [7]
CNC(=O)c1cc(Oc2ccc(NC(=O)Nc3ccc(Cl)c(C(F)(F)F)c3)cc2)ccn1 [SRB, Sorafenib] | significantly lower | no toxic effects | < 0.01 | significantly reduced the development of experimental CNV | could effectively promote the recovery of corneal epithelial defects | – | –
Dexamethasone sodium phosphate | – | – | – | – | – | significantly lower | significantly lower
